Only some compounds are listed: those with a hit (about 1.3% of all), similar ones and a draw of the others.
PLC-beta3 inh: human PLC-beta3 inhibitors, primary screen, biochemical, fluorescence; actives 0.18% (n = 370,000); 1-phosphatidylinositol 4,5-bisphosphate phosphodiesterase beta-3 (Homo sapiens), Q01970; Purified PLC-beta3, fluorogenic substrate; inhibition, % at 12.2 µM; in the data active means inhibition above about 11%
Arrestin-AP2 inh: inhibitors of beta-arrestin/AP2 binding, primary screen, biochemical, GPCR trafficking, flow cytometry; actives 0.31% (n = 340,000); FITC-arrestin peptide / GST-AP2 beads; AP2 beta2 appendage carries R879A mutation; inhibition, % at 10 µM;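 active means inhibition above a set limit, near 3 SD of compounds lacking own fluorescence, cut at about 54% in these data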
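System: GST-AP2 R879A glutathione beads; medium: PBS, Tween 20 0.05%, BSA 0.1%; reagent: fluorescein-tagged arrestin peptide at 50 nM final; schedule: pre-incubation 12 min, peptide binding 1 h, room temperature; detection: flow cytometry, FL1 (488/535 nm); read-out: inhibition as reduced fluorescein signal on beads, percent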
NTR1 agonist: agonists of human NTR1, primary screen, imaging, U2OS cells, beta-arrestin-GFP, high content; Neurotensin receptor type 1 (Homo sapiens), P30989; NTR1-U2OS beta-arrestin-GFP spot imaging, agonist mode; activation, % at 20 µM; actives 0.17% (n = 330,000); AID 493036, 2011;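 active means activation at or above 40% of the spot to cytoplasm intensity ratio, with at least 20 cells analyzed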
PLCg1 inh: PLC-gamma1 enzyme inhibitors, primary screen, biochemical, fluorescence, purified enzyme; 1-phosphatidylinositol 4,5-bisphosphate phosphodiesterase gamma-1 (Homo sapiens), P19174; fluorogenic substrate; inhibition, % at 12.2 µM; actives 0.84% (n = 370,000); AID 720700, 2013; in the data active means inhibition above about 9.5%
Arr AP2 CP1: inhibitors of arrestin peptide binding to AP2, confirmation, biochemical, cherry pick 1, flow cytometry beads; shares compounds with Arrestin-AP2 inh; GST-AP2 beads, FITC arrestin peptide binding; GST-fused beta2-adaptin appendage, R879A mutant; inhibition, % at 10 µM; actives 2% (n = 1,300);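 active means inhibition above a set limit, roughly 3 SD of non-fluorescent compound noise, cut at about 38% in these data; inactive means inhibition at or below that limit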;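 further: loss of bead fluorescence from 50 nM FITC arrestin peptide bound to appendage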
GST GSH counter: GST-fluorescein capture on glutathione beads, confirmation, artefact control for arrestin-AP2 inhibitor project, biochemical, cherry pick 1, flow cytometry; actives 2% (n = 1,300); AID 588338, 2011; GST-fluorescein binding to GSH beads, fluorescence, counter-screen; shares compounds with Arrestin-AP2 inh; inhibition, % at 10 µM;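 active means inhibition above 50%, about 3 SD of the inhibition seen with non-fluorescent compounds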;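 further: fluorescein maleimide labelled GST captured on 4 micron glutathione beads; higher means more loss of bead fluorescence from quenching or blocked binding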
Hits are given with their value; . = inactive; / = no result given.

SMILES	PLC-beta3 inh	Arrestin-AP2 inh	NTR1 agonist	PLCg1 inh	Arr AP2 CP1	GST GSH counter
O=C(C1CCCCN1S(=O)(=O)c1ccccc1)N1CCN(Cc2ccccc2)CC1 (stereo not drawn)	.	.	.	.	/	/
CCN(CC)c1ccc(/C=N/NC(=O)Cc2cccs2)c(O)c1	.	61	/	.	.	.
CCOC(=O)c1cccc(NC(=O)CN(C)S(=O)(=O)c2ccc(F)cc2)c1	.	/	/	.	/	/
COC(=O)c1ccc(C(=O)Nc2ccc(C(C)C)cc2N)cc1	.	56.6	.	.	.	.
CCN(CC)c1ccc(/C=N/NC(=O)c2ccco2)c(O)c1	.	.	.	.	/	/
O=C(NCC(c1ccccc1)c1ccccc1)[C@H](Cc1ccccc1)NC1(C(=O)NC2CCCCC2)CCCCCC1	.	/	/	.	/	/
COC(=O)c1ccccc1N/C=C1\CCc2c(c(C)nn2-c2ccccn2)C1=O	.	55.6	.	.	55.4	.
C[N+]1=C(N)N[C@@]2(C=C3CCCCC3n3c(=O)n(-c4ccccc4)c(=O)n32)C1 (stereo partly drawn)	.	/	/	.	/	/
O=C(CC1CCCC1)N[C@@H](Cc1cccnc1)C(=O)N1CCC[C@H]1C(=O)NCCc1ccccc1Cl	.	/	/	.	/	/
Cc1cnc(C(=O)Nc2ccc(OC(F)(F)F)cc2)cn1	.	55	.	.	.	.
CCOc1ccc(C(=O)NCC(=O)NNC(=O)C2COc3ccccc3O2)cc1OCC (stereo not drawn)	.	65	.	.	.	.
O=C(NCc1ccc(F)cc1)C1CCC(CNS(=O)(=O)c2cccs2)CC1 (stereo not drawn)	.	.	.	.	/	/
CC12CN3CC(C)(CN(C1)C3c1ccc(Br)cc1O)C2 (stereo not drawn)	.	.	.	.	.	.
O=C(NCCc1c[nH]c2ccccc12)OCc1cn(Cc2ccccc2F)nn1	.	/	/	.	/	/
Cc1ccccc1Cn1cc(COC(=O)Nc2ccc(F)cc2)nn1	.	/	/	.	/	/
COC(=O)c1ccc(COC(=O)c2ccc(N(C)C)cc2)cc1	.	.	.	.	/	/
CC(=O)c1nn(-c2ccccc2)cc1C(=O)c1ccc(Br)cc1	.	104	.	.	.	.
CC(C(=O)Nc1ccc2c(c1)OCO2)c1ccc([N+](=O)[O-])cc1 (stereo not drawn)	.	64.6	.	.	.	.
CCCn1c(=O)c(C(=O)NCCc2ccc(OC)cc2)c(O)c2ccccc21	.	55	.	.	.	.
O=C(Nc1nnc(C2=COCCO2)o1)C1CCCCC1	.	59.4	.	.	.	.
Cc1[nH]n(S(=O)(=O)c2ccccc2)c(=O)c1N=Nc1cccc(Cl)c1	.	.	.	.	/	/
O=S1(=O)c2c(cccc2N2CC[C@H](O)C2)OCCCN1C1CC1	.	/	/	.	/	/
O=C(CN1C(=O)COc2ccccc21)NCCCN1CCCC1	.	64	.	.	.	.
CC(C)CC(=O)N1CCc2cc(S(=O)(=O)N(C)Cc3ccco3)ccc21	.	/	/	.	/	/
C[C@@H]1CN([C@@H](C)CO)C(=O)CCCn2cc(nn2)CO[C@H]1CN(C)C(=O)Nc1ccc(-c2cccs2)cc1	.	/	/	.	/	/
SMILES	PLC-beta3 inh	Arrestin-AP2 inh	NTR1 agonist	PLCg1 inh	Arr AP2 CP1	GST GSH counter
CC(=O)CC[C@H]1CC[C@]2(CCCN(C(=O)c3ccno3)C2)O1	.	/	/	.	/	/
O=C(NCc1ccco1)C1CC(=O)N(c2ccc(Cl)cc2)C1 (stereo not drawn)	.	57.5	.	.	.	.
CCCCOc1ccc(C(=O)NCC(=O)NNC(=O)C2COc3ccccc3O2)cc1 (stereo not drawn)	.	.	.	.	/	/
O=C(/C=C/c1ccc(F)cc1)Nc1ccc(S(=O)(=O)N2CCOCC2)cc1	.	54	.	.	.	.
Cc1ccccc1S(=O)(=O)N1CCC(c2nc3ccccc3o2)CC1	.	/	/	.	/	/
CCOC(=O)N1CCN(C(=O)/C(=C/c2cccs2)NC(=O)c2ccc(OC)c(OC)c2)CC1	.	60	.	.	.	.
Oc1ccc(C=Nc2ccc3ncccc3c2)c(O)c1	/	/	.	/	/	/
CCN(CC)C(=O)CC[C@@H]1CC[C@]2(CCCN(C(=O)C(C)(C)C)C2)O1	.	/	/	.	/	/
O=C(CC(=O)c1ccccc1)Nc1ccccc1C(F)(F)F	.	.	.	.	.	.
CCCCCN1CCCCC(NC(=O)c2ccccc2C)C1=O (stereo not drawn)	.	/	/	.	/	/
COc1cc(C(=O)NC2CCCCC2)ccc1OCc1ccc(Cl)cc1Cl	.	106.0	.	.	.	.
COc1ccc(C2=Nn3c(nnc3C3CCCCC3)SC2)cc1	.	/	/	.	/	/
Cc1ccc(C)c(NC(=O)c2cc(-c3ccc(Cl)cc3)nc3ccccc23)c1	.	/	/	.	/	/
Cc1cc(C)c(OCC(=O)Nc2nc3ccccc3[nH]2)c(C)c1	.	56	.	.	.	.
Fc1ccc(-c2n[nH]c(=S)n2N=Cc2cccc(OCc3ccccc3)c2)cc1	.	/	/	.	/	/
CCOC(=O)c1c(NC(=O)c2ccc(Br)o2)sc(C)c1CC	.	98.3	.	.	.	.
O=C(CCn1nnc(-c2cccs2)n1)N1CCCC1	.	/	/	.	/	/
O=C(CCc1ccccc1Cl)Nc1ccc(S(=O)(=O)N2CCOCC2)cc1	.	59	.	.	.	.
CCC(NC(=O)CCc1ccccc1)c1ccccc1 (stereo not drawn)	.	61	.	.	.	.
Cc1ccc(N2C(=O)NC(NC(=O)C(C)(C)C)(C(F)(F)F)C2=O)cc1C (stereo not drawn)	.	56	.	.	.	.
CCn1c(NC(=S)Nc2ccccc2)nc2ccccc21	.	.	.	.	/	/
O=C(/C=C/c1ccccc1)c1ccccc1	.	.	.	.	/	/
CCCC1(c2ccccc2)NC(=O)N(CC(=O)Nc2ccc3c(c2)OCCO3)C1=O (stereo not drawn)	.	65	.	.	.	.
CC(C)CNC(=O)C1CSCCS(=O)(=O)N1Cc1ccccc1 (stereo not drawn)	.	/	/	.	/	/
CCN(C(=O)[C@H]1CC(=O)O[C@@H]1c1ccccc1)c1ccccc1	.	/	/	.	/	/
COc1ccc(C(=O)NC2CCC(O)CC2)cc1S(=O)(=O)NCc1ccc(Cl)cc1 (stereo not drawn)	.	80.0	.	.	.	.
Cc1ccnn1CCC(=O)N1CCCC(Nc2ccc(F)c(F)c2)C1 (stereo not drawn)	.	67.0	.	.	.	.
CCOc1ccc(OCCC(=O)Nc2ccc3c(c2)OCO3)cc1	.	.	.	.	.	.
